# Hits are enriched below; roughly 2.3% of the tested compounds scored in any of these assays.
# TRPC4 inh – inhibitors of mouse TRPC4 channel, primary screen, Fluo4 calcium, HEK293 TRPC4beta/mu-opioid cells; B-score at 10 µM; Short transient receptor potential channel 4 (Mus musculus), Q9QUQ5; 300,000 compounds, 0.39% hits; DAMGO-evoked Fluo4 calcium flux; hits give low values;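 active = B-score over 3 SD under the library average, no early fluorescence shift, positive overall ratio signal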
# Target sequence (Q9QUQ5 whole entry, looked up): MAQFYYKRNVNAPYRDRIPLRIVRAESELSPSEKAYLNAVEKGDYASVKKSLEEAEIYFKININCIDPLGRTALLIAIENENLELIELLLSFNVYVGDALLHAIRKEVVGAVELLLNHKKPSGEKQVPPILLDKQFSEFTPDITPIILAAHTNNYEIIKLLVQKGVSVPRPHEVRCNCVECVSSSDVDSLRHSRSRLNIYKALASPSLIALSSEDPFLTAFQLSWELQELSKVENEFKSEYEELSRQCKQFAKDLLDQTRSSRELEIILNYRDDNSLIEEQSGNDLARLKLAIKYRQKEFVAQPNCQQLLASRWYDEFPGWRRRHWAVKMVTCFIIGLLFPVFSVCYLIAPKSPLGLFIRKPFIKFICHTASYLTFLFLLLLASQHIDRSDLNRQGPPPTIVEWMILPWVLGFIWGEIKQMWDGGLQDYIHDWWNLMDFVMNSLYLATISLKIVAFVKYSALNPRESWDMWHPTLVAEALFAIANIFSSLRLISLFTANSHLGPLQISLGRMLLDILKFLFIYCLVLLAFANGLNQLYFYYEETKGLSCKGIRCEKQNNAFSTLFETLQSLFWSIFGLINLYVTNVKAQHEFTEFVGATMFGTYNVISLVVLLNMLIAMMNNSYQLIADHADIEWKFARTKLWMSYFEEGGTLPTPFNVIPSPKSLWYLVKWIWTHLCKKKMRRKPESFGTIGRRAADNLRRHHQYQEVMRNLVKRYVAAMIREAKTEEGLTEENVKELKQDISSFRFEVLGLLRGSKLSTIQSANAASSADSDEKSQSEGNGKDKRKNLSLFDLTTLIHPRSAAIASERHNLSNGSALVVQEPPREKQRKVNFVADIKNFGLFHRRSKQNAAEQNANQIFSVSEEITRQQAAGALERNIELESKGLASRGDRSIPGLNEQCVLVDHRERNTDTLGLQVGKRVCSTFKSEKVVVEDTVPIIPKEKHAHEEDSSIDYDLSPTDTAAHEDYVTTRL
#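 Assay system: TRPC4beta/mu-opioid receptor HEK293 cell line; compound dosing: single concentration per test compound; detection: Fluo4 Ca2+ flux fluorescence; evaluation: per-well B score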
# TRPC6 inh – mouse TRPC6 channel inhibitors, primary screen, cell-based, HEK293, membrane potential dye. ACh-evoked depolarization; hits give low values. B-score at 10 µM. 310,000 compounds, 1.1% hits;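 active = B-score under library mean minus 3 SD, initial fluorescence not abnormally high, positive integrated signal ratio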;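 also: B-score derived from integrated fluorescence ratio over the kinetic read; more negative B-score means stronger inhibition of depolarization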
# TRPC4 potent – positive allosteric modulators of TRPC4, primary screen, cell-based, mouse TRPC4beta, HEK293 mu-opioid, Fluo-4 calcium. DAMGO EC20, Fluo-4 Ca2+ flux; hits give high values. B-score at 10 µM. 310,000 compounds, 0.42% hits;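 active = B-score of calcium response area above 5 SD of library B-scores, with initial fluorescence ratio within 5 SD of library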;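 also: B-score of integrated fluorescence ratio over time as area under calcium response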
# TRPC4 act – activators of mouse TRPC4 channel, primary screen, Fluo4 calcium, HEK293 TRPC4beta/mu-opioid cells; Short transient receptor potential channel 4 (Mus musculus), Q9QUQ5; Fluo4 calcium fluorescence; hits give high values; B-score at 10 µM; 310,000 compounds, 0.49% hits; AID 2237, 2010;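 active = B-score above 5 SD of library B-scores, and initial fluorescence ratio not above library mean plus 5 SD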;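 also: positive B-score marks a calcium rise read as TRPC4 activation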
#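 System: HEK293 cells stably co-expressing mouse TRPC4beta and mu-opioid receptor; Schedule: Fluo4 dye loading 45 min at room temperature, 110 s recording; Detection: Fluo4 fluorescence, kinetic; Evaluation: B-scored integrated calcium fluorescence ratio; Controls: buffer (low) and maximal DAMGO (high).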
# TRPC6 act – mouse TRPC6 channel activators, primary screen, cell-based, HEK293, membrane potential dye; HEK293-TRPC6 membrane potential dye fluorescence; hits give high values; B-score at 10 µM; 310,000 compounds, 0.13% hits;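 active = B-score of the integrated fluorescence ratio above library mean plus 3 SD, and starting fluorescence ratio within library mean plus 5 SD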;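 also: higher score means more depolarization so channel activation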
# * marks the source's active call; other numbers are inactive results; i = inactive; ! = a repeat was not active.
SMILES,TRPC4 inh,TRPC6 inh,TRPC4 potent,TRPC4 act,TRPC6 act
Cc1ncsc1CCOC(=O)c1cccc([N+](=O)[O-])c1,-6*!,i,i,i,i
COc1ccc(Cl)cc1NC(=O)C(C)N(C)Cc1ccc(C(F)(F)F)cc1 (configuration not stated),i,i,i,i,i
CC(=O)c1cccc(NC(=O)CCc2nnc3ccc(N4CCOCC4)nn23)c1,i,i,i,i,i
O=C(N/N=C(\Cc1ncc[nH]1)c1ccccc1)c1cccnc1,i,i,i,i,i
CCOCCCNc1c2c(nc3cc(-c4ccc(F)cc4)nn13)CCC2,i,i,i,i,i
O=C(OCC1CCNCC1)c1ccc2c(c1)OCO2,i,i,i,62*,i
Oc1ccccc1/C=N/NC(=S)NC1CC2CC1C1C=CCC21 (configuration not stated),-8*,i,i,i,i
O=C1OCCN1CCNCc1cn(-c2ccc(F)cc2)nc1-c1ccccc1Cl,i,i,i,i,i
Cc1ccc(C(=O)NC(=S)NNC(=O)c2ccccc2)cc1,i,i,i,90*,i
Cc1ncsc1CCOC(=O)C12CC3CC(CC(C3)C1)C2,-7*,i,i,i,i
CCOc1ccc(-c2nnc(-c3ccccc3)n2-c2ccccc2)cc1,i,i,i,i,i
COc1cc(C=O)ccc1OC(=O)c1ccncc1,i,i,i,i,i
COCCSc1ccccc1C(=O)N1CCC(Cc2ccccc2)CC1,-7*,i,i,44*,i
Clc1cccc2c3c([nH]c12)CCNC3,i,i,16*,i,i
CN1CCN(Cc2cn[nH]c2-c2ccc(F)cc2F)[C@@H](c2ccccc2)C1,-5*,i,i,i,i
COc1ccccc1CC(=O)N1CCN(S(=O)(=O)c2ccccc2)CC1,i,i,20*,i,i
Cc1ccc(NC(=O)COc2ccc3c(c2)CCC3)nc1,i,i,i,i,i
O=C(c1ccc(COc2ccccc2Cl)o1)N1CCCC1,i,i,i,i,i
CN(CCO)c1cc(NCCCN2CCC(Cc3ccccc3)CC2)c2nonc2c1[N+](=O)[O-],i,i,i,i,i
N/C(=N\OC(=O)COc1ccc2ccccc2c1Br)c1ccncc1,i,-5.02*,i,i,i
N#Cc1ccc(NC(=O)Nc2ccc(Cl)cc2)cc1,i,i,i,i,i
COC(=O)c1ccc(N2CN=C(c3ccc(C)cc3)NC2=S)cc1,i,i,i,i,i
COC(=O)c1ccc(N2CCOCC2)c(NC(=O)c2cccs2)c1,i,i,i,i,i
O=S1(=O)N=C(c2ccccc2)c2ccccc21,i,i,i,i,i
Cc1ccc(/C=N/NC(=O)Cn2nnc(N)n2)o1,i,i,i,i,i
SMILES,TRPC4 inh,TRPC6 inh,TRPC4 potent,TRPC4 act,TRPC6 act
CCC1CN(C(=O)N2CCC(C(=O)Nc3ccccc3F)CC2)c2ccccc2O1 (configuration not stated),i,i,i,i,i
C=CCn1c(N)cc(=O)nc1SCC(=O)Nc1ccc(C(=O)OCC)cc1,i,i,i,i,i
Cn1c(=O)n(CCCO)c(=O)c2c1nc1n2CCCN1Cc1ccccc1,-6*,i,i,i,i
CCCN1CCC(NC(=O)Cc2cccc(C)c2)CC1,i,i,i,89*,i
CCc1ccc(NC(=O)CN(C(=O)N2CCN(CC)CC2)S(=O)(=O)c2ccc(C)cc2)cc1,i,i,i,i,i
O=S(=O)(c1ccc(Cl)cc1Br)N1CCCCC1,i,i,17*,i,i
CCOC(=O)N1CCN(CC(O)COc2ccccc2[N+](=O)[O-])CC1 (configuration not stated),i,i,i,i,i
CCCCC(=O)Nc1nnc(CCc2ccccc2)s1,i,i,i,i,i
O=C(NCCc1nnc2ccc(NCCCN3CCOCC3)nn12)c1ccccc1F,i,i,i,i,i
CC(=O)/C=C1/C(=O)Nc2ccccc21,-5*,i,i,i,i
CCOC(=O)c1c(C)n(C)c2ccc(OCC(O)CNCCc3ccccc3)cc12 (configuration not stated),i,i,21*,i,i
N=c1c(C(=O)NCc2ccc(F)cc2)cc2c(=O)n3ccccc3nc2n1Cc1ccco1,i,i,15*,i,i
Cn1c(=O)c2c(nc(CN3CCN(C(c4ccccc4)c4ccccc4)CC3)n2CCCO)n(C)c1=O,i,i,13*,i,i
Cc1ccc2cc(C=O)c(N3CCOCC3)nc2c1C,i,i,i,i,i
O=C(c1cccs1)N1CCN(c2ncc(Br)cn2)CC1,i,i,i,175*,i
Cn1c(=O)c(C=Nc2ccccc2)c(O)c2ccccc21,i,i,i,i,i
CCOC(=O)c1[nH]c(=O)[nH]c1CNc1ccccc1C#N,i,i,i,i,i
CCC1CCCCN1S(=O)(=O)c1ccc(C(=O)N(CCCN(C)C)c2nc3cc4c(cc3s2)OCO4)cc1 (configuration not stated),i,i,i,130*,i
CCOc1cc(N2CCOCC2)c(OCC)cc1NC(=O)CC12CC3CC(CC(C3)C1)C2,i,i,10*,i,i
CCCOc1ccc(C(=O)NNC(=S)NC(=O)CC)cc1,i,i,i,46*,i
O=C1/C(=C/c2ccccc2Cl)SC(=S)N1CCCC(=O)N(CCO)c1ccccc1,-6*,i,i,i,i
CC1CC(C)CN(CCCNC(=O)c2csc3c2CCCC3)C1 (configuration not stated),i,i,i,82*,i
CCn1ccc(C(=O)Nc2ncc(C)s2)n1,i,i,i,i,i
